In ChEMBL document CHEMBL3085658, “Novel toll-like receptor 4 (TLR4) antagonists identified by structure- and ligand-based virtual screening” (Eur J Med Chem, 2013):
Calls of active or inactive are those of the source. The calls are words filed in the database; no cut-off is given here.

Target: T1, Toll-like receptor 4 (Homo sapiens, UniProt O00206)
Test: Binding affinity to human recombinant TLR4 at >320 uM by SPR method
Conditions: not given
Method in brief: (§1)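 Recombinant human TLR4 was amine-coupled to a CM5 chip at about 8000 RU. Titration was run at 25 °C in PBS pH 7.4 with 2% DMSO, at 0, 5, 10, 20, 40, 80 (repeated at the end), 160 and 320 µM. Each injection lasted 1 min and dissociation was followed for 30 s. The response at the end of association was plotted against concentration.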

T1 sequence (O00206 whole entry): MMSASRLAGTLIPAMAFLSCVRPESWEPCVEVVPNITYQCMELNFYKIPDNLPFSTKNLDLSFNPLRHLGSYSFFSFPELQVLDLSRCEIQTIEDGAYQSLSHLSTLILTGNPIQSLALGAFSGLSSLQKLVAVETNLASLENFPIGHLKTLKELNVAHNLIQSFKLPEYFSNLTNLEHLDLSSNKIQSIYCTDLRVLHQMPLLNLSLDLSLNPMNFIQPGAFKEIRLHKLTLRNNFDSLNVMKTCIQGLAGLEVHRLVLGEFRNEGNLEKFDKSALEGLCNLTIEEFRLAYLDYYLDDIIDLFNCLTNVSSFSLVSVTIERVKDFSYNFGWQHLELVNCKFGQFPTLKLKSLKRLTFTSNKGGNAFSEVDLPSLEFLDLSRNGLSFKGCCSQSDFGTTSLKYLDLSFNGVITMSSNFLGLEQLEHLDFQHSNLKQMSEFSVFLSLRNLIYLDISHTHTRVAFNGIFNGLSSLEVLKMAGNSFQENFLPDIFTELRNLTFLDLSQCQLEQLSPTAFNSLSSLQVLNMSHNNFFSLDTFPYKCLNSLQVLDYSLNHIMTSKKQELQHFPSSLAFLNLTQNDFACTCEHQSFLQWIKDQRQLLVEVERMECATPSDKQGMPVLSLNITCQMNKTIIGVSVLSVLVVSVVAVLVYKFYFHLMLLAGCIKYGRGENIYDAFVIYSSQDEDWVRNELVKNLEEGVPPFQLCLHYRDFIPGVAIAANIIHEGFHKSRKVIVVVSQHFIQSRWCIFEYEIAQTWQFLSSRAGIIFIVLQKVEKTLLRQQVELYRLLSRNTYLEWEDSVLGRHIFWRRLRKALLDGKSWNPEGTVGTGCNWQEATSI

Activity | SMILES
inactive | COc1ccc(O)c(C(=O)c2cnc(/N=C(\N)Nc3ccc(F)cc3)nc2)c1

Target: T1, Toll-like receptor 4
Test: Binding affinity to human recombinant TLR4 up to 320 uM by SPR method
Conditions: not given
Method in brief: as §1

Activity | SMILES
Active | COc1ccc(O)c(C(=O)c2cnc(/N=C(\N)Nc3ccc(F)cc3)nc2)c1

Target: T1, Toll-like receptor 4
Test: Binding affinity to human recombinant TLR4 at 20 uM by SPR method
Conditions: not given
Method in brief: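 Recombinant human TLR4 was amine-coupled to a CM5 chip at about 8000 RU, with a reference flow cell. Runs were at 25 °C in PBS pH 7.4 plus 2% DMSO running buffer. Compounds were injected at 20 and 200 µM for 1 min, and dissociation was monitored for 30 s. Responses were compared against buffer injection, with no regeneration.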

Activity | SMILES
Active | COc1ccc(O)c(C(=O)c2cnc(/N=C(\N)Nc3ccc(F)cc3)nc2)c1

Test system: PBMC
Test: Inhibition of TNFalpha secretion in human PBMC preincubated at 100 uM for 2 hrs before LPS challenge measured after 48 hrs by ELISA
Type: functional
Conditions: not given
Method in brief: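 PBMCs were isolated from healthy volunteer blood and pre-incubated with compound for 2 h. They were then challenged with LPS for 48 h, with TAK-242 as positive control. Supernatant TNF-α was measured by ELISA, and significance was tested by unpaired t tests.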

SMILES | inhibition at 100 µM
COc1ccc(O)c(C(=O)c2cnc(/N=C(\N)Nc3ccc(F)cc3)nc2)c1 | 87.4%
Cc1ccccc1Nc1nc(N)nc(CN2CCC[C@@H]2c2nc3ccccc3s2)n1 | 80.8%
CN(CC(=O)Nc1ccc(N2CCOCC2)cc1)Cc1nc2scc(-c3ccccc3)c2c(=O)[nH]1 | 93.3%

Test system: HEK293
Test: Cytotoxicity against HEK293 cells after 24 hrs by flow cytometry
Type: cell-based
Conditions: human, hek293, 24 h
Method in brief: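 HEK293 cells were cultured for 24 h with compound at 100 or 200 µM, with DMSO as control. Cells were then harvested and stained with propidium iodide to count dead cells. Solubility in RPMI 1640 was first checked by light microscopy for precipitation.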

SMILES | Activity
O=C(CN1CCC[C@H]1c1nc2ccccc2s1)c1c[nH]c(C(=O)N2CCCC2)c1 | Toxic
Cc1cc([C@@H]2CCCN2C[C@H](O)COc2ccc(Cl)cc2)on1 | Toxic
COc1ccc(OC[C@H](O)CN(C)C(=O)c2ccc(Cl)cc2)cc1 | Toxic
Cc1ccccc1NC(=O)NCCNc1ccc(Nc2ccccn2)nn1 | Toxic

Target: T1, Toll-like receptor 4
Test: Antagonist activity at human TLR4 expressed in LPS-stimulated HEK293 cells co-expressing MDM2 and CD14 after 2 hrs by SEAP assay
Type: cell-based
Conditions: in the assay text read “MD-2” for “MDM2”
Method in brief: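 HEK-Blue hTLR4 cells (HEK293 co-transfected with human TLR4, MD-2, CD14 and an inducible SEAP reporter) were cultured per provider instructions. They were pre-incubated with compound at various concentrations for 2 h at 37 C, then challenged with LPS for 20 h. Supernatant SEAP was read colorimetrically, and IC50 was calculated from the decrease in absorbance.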

IC50 | SMILES
16.6 µM | COc1ccc(O)c(C(=O)c2cnc(/N=C(\N)Nc3ccc(F)cc3)nc2)c1
64.1 µM | Cc1ccccc1Nc1nc(N)nc(CN2CCC[C@@H]2c2nc3ccccc3s2)n1
168 µM | CN(CC(=O)Nc1ccc(N2CCOCC2)cc1)Cc1nc2scc(-c3ccccc3)c2c(=O)[nH]1

Target: T1, Toll-like receptor 4
Test: Antagonist activity at human TLR4 expressed in LPS-stimulated HEK293 cells co-expressing MD-2 and CD14 after 2 hrs by SEAP assay
Conditions: not given

SMILES | IC50
CC(C)(C)[C@@H]1CCc2c(sc3nc(CCC(=O)N4CCN(c5ccccn5)CC4)[nH]c(=O)c23)C1 | ND(Insoluble)
O=c1[nH]c(CN2CCC[C@@H]2c2ccc3c(c2)OCCCO3)nc2scc(-c3ccccc3)c12 | ND(Insoluble)
N#Cc1ccc(OC[C@H](O)CNCc2nc3ccccc3s2)cc1 | Not Active
Cc1ncc(CN(C)C[C@@H](O)COc2ccc(F)cc2)s1 | ND(Insoluble)
N/C(=N\C(=O)c1ccc(-c2ccccc2)cc1)Nc1nc2ccccc2o1 | ND(Insoluble)
O=C(NCCNc1ccc(Nc2ccccn2)nn1)Nc1ccccc1F | Not Active
CC(C)(C)[C@H]1CCc2c(sc3nc(CCC(=O)NCc4ccc5c(c4)OCO5)[nH]c(=O)c23)C1 | ND(Insoluble)
Cc1nn(Cc2ccccc2Cl)c(C)c1CN(C)C(=O)/C=C/c1ccc2c(c1)OCO2 | Not Active
Cc1nn(Cc2ccccc2Cl)c(C)c1CN(C)C(=O)/C=C/c1cccs1 | Not Active
CCN1CCN(CCNC(=O)[C@H](C)C2CCN(C(=O)c3cc4cc(Cl)ccc4[nH]3)CC2)CC1 | ND(Insoluble)
Nc1nc(CSc2nnc(Cc3ccccc3F)n2N)nc(Nc2ccc(Cl)cc2)n1 | Not Active
Cc1nn(Cc2ccccc2Cl)c(C)c1CN(C)CCn1nc2ccccn2c1=O | Not Active
COc1ccc(OC[C@H](O)CN2CCc3ccccc3C2)cc1 | ND(Insoluble)
Cc1nn(-c2ccccc2)c(C)c1CN(C)C[C@@H](O)Cn1cccn1 | Not Active

Further lines, results first:

IC50 | SMILES
Not Active | O=C(NCCNC(=O)c1cc2ccccc2[nH]1)C(=O)NCc1ccc2c(c1)OCO2
ND(Insoluble) | CN(CC(=O)Nc1ccc(Cl)c(Cl)c1)Cc1nc2scc(-c3ccc(F)cc3)c2c(=O)[nH]1
ND(Insoluble) | Cc1ccc(Cn2cc(C(=O)NNC(=O)Nc3ccc4c(c3)OCO4)ccc2=O)cc1
ND(Insoluble) | Cc1cccc(NC(=O)CNC(=O)CCc2nc(O)c3c4c(sc3n2)CCCC4)c1C
ND(Insoluble) | COc1ccc(NC(=O)CN(C)C(=O)c2cc(-c3ccc(C)s3)[nH]n2)cc1
ND(Insoluble) | COC(=O)c1ccc(/C=N/NC(=O)c2cc(-c3cccc([N+](=O)[O-])c3)[nH]n2)cc1
ND(Insoluble) | C[C@H](SCc1nc2scc(-c3ccccc3)c2c(=O)[nH]1)C(=O)NCc1nc2ccccc2[nH]1
ND(Insoluble) | O=C(CCc1nc(O)c2c3c(sc2n1)CCCC3)NCC(=O)Nc1ccccc1Br
ND(Insoluble) | O=C(CSCC(=O)Nc1ccccc1)NNC(=O)Nc1ccc(Cl)cc1
ND(Insoluble) | C[C@H](Sc1nc2scc(-c3cccs3)c2c(=O)[nH]1)C(=O)NC(=O)NC1CCCCC1
ND(Insoluble) | O=C(CSc1nnc(-c2ccc3c(c2)OCCO3)c(O)n1)Nc1ccc(F)c(F)c1
ND(Insoluble) | COc1cccc(NC(=O)/C=C(\C)NNC(=O)c2ccc(-c3ccccc3)cc2)c1
Not Active | N=C(NC1=N[C@@H](CC(=O)Nc2ccc(Cl)cc2)C(O)=N1)Nc1ccccc1
Not Active | CN(Cc1nc2ccccc2s1)C[C@@H](O)COc1ccc(F)cc1
ND(Insoluble) | O=C(CCc1nc2sc3c(c2c(=O)[nH]1)CCCC3)NCc1nc2ccccc2[nH]1
ND(Insoluble) | CN(CC(=O)Nc1cccc(F)c1)Cc1nc2scc(-c3ccc(F)cc3)c2c(=O)[nH]1
ND(Insoluble) | Cc1ccc(C(=O)Nc2c(N)nc(SCC(=O)NCc3ccc4c(c3)OCO4)[nH]c2=O)cc1
ND(Insoluble) | O=C(CSc1nnc(-c2ccc3c(c2)OCCO3)c(O)n1)Nc1ccc(F)cc1
ND(Insoluble) | CCN(CC(=O)Nc1ccc2c(c1)OCCO2)Cc1nc2scc(-c3ccc(C)s3)c2c(=O)[nH]1
Not Active | C[C@@H](SCc1nc2scc(-c3ccccc3)c2c(=O)[nH]1)C(=O)Nc1ccc2c(c1)OCO2
ND(Insoluble) | CC(C)c1ccc(NC(=O)CCc2csc(NC(=O)c3ccc[nH]c3=O)n2)cc1
ND(Insoluble) | O=C(CSCC(=O)Nc1ccccc1)NNC(=O)Nc1ccccc1
ND(Insoluble) | COc1ccc(NC(=N)Nc2nc(C)c(Cc3ccccc3)c(O)n2)cc1
ND(Insoluble) | COc1ccccc1CNC(=O)c1ccccc1NS(=O)(=O)c1ccc2[nH]c(=O)[nH]c2c1
